Laboratory results as given in ChEMBL document CHEMBL1240321, “Cyclostreptin binds covalently to microtubule pores and lumenal taxoid binding sites” (Nat Chem Biol, 2007).
Active and inactive are the calls of the source. The calls are words filed in the database; no cut-off is given here.

Experiments:
A549 [1] = experiment: Induction of mitotic cell cycle arrest in human A549 cells assessed as accumulation of cells at G1/G0 phase at 100 nM after 24 hrs by flow cytometry (Rvb= 39.2%); type: functional
[2] = Displacement of [3H]paclitaxel from microtubule assessed as bound radioligand level at 20 uM treated before radioligand addition by competitive binding assay
[3] = Induction of mitotic cell cycle arrest in human A2780AD cells assessed as accumulation of cells at SubG1 phase at 100 nM after 24 hrs by flow cytometry (Rvb= 4.1%); type: functional, A2780 ADR
Tubulin (Homo sapiens) = Tubulin (Homo sapiens) (UniProt P68371+Q9H4B7+P0DPH7+P68366+Q13509+Q71U36+P04350+Q3ZCM7+P07437+P68363+Q9BQE3+Q6PEY2+Q13885+Q9BVA1+Q9BUF5); experiment: Binding affinity to tubulin in human A549 cells
[4] = Induction of mitotic cell cycle arrest in potoroo PtK2 cells assessed as accumulation of cells at G1/G0 phase at 2 uM after 7 hrs by flow cytometry (Rvb= 15.5%); type: functional, Potorous tridactylus
A2780 [5] = experiment: Induction of mitotic cell cycle arrest in human A2780 cells assessed as accumulation of cells at SubG1 phase at 100 nM after 24 hrs by flow cytometry (Rvb= 2.5%); type: functional
[6] = Induction of mitotic cell cycle arrest in potoroo PtK2 cells assessed as accumulation of cells at G1/G0 phase at 2 uM after 7 hrs by flow cytometry (Rvb= 60%); type: functional, Potorous tridactylus
[7] = Induction of mitotic cell cycle arrest in human A2780AD cells assessed as accumulation of cells at G1/G0 phase at 100 nM after 24 hrs by flow cytometry (Rvb= 59.2%); type: functional, A2780 ADR
PtK2 [8] = experiment: Induction of microtubule bundle formation in potoroo PtK2 cells at 5 uM after 7 hrs by flow cytometry; type: cell-based; details: Potorous tridactylus
[9] = Induction of micronucleation in potoroo PtK2 cells at 10 uM after 7 hrs by flow cytometry; type: functional, Potorous tridactylus
A2780 [10] = experiment: Induction of mitotic cell cycle arrest in human A2780 cells assessed as accumulation of cells at G1/G0 phase at 100 nM after 24 hrs by flow cytometry (Rvb= 60%); type: functional
[11] = Induction of mitotic cell cycle arrest in potoroo PtK2 cells assessed as accumulation of cells at G2+M phase at 2 uM treated for 7 hrs, washed followed by 16 hrs incubation by flow cytometry (Rvb= 23%); type: functional, Potorous tridactylus
[12] = Induction of mitotic cell cycle arrest in potoroo PtK2 cells assessed as accumulation of cells at G2+M phase at 5 uM after 7 hrs by flow cytometry (Rvb= 22.1%); type: functional, Potorous tridactylus
[13] = Induction of mitotic cell cycle arrest in potoroo PtK2 cells assessed as accumulation of cells at G1/G0 phase at 5 uM after 7 hrs by flow cytometry (Rvb= 60%); type: functional, Potorous tridactylus
[14] = Induction of mitotic cell cycle arrest in potoroo PtK2 cells assessed as accumulation of cells at SubG1 phase at 2 uM treated for 7 hrs, washed followed by 16 hrs incubation by flow cytometry (Rvb= 2%); type: functional, Potorous tridactylus
[15] = Induction of micronucleation in potoroo PtK2 cells at 2 uM treated for 7 hrs followed by compound washout measured after 16 hrs by flow cytometry; type: functional, Potorous tridactylus
[16] = Induction of mitotic cell cycle arrest in potoroo PtK2 cells assessed as accumulation of cells at SubG1 phase at 2 uM after 7 hrs by flow cytometry (Rvb= 2.4%); type: functional, Potorous tridactylus
[17] = Cytotoxicity against human A2780-1A9 cells; type: functional, cell-based
[18] = Induction of mitotic cell cycle arrest in human A2780AD cells assessed as accumulation of cells at S phase at 100 nM after 24 hrs by flow cytometry (Rvb= 16.2%); type: functional, A2780 ADR
[19] = Induction of mitotic cell cycle arrest in potoroo PtK2 cells assessed as accumulation of cells at G1/G0 phase at 2 uM treated for 7 hrs, washed followed by 48 hrs incubation by flow cytometry (Rvb= 65.8%); type: functional, Potorous tridactylus
A549 [20] = experiment: Binding affinity to beta-tubulin in human A549 cells at 1 uM after 24 hrs by HPLC analysis; type: cell-based
Procedure, shortened: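 A549 monolayers exposed 24 h to 1 µM ligand or 0.1% DMSO. Tubulin purified from homogenate supernatant by one-step DEAE ion exchange (0.4 M KCl load, 0.8 M KCl elution) to 90% purity. Tryptic or chymotryptic digests analysed by HPLC-MRM with Q3 at m/z 249.0. Adduct fraction estimated from the areas of modified and unmodified peptide peaks.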

[21] = Induction of mitotic cell cycle arrest in potoroo PtK2 cells assessed as accumulation at S phase at 100 nM after 24 hrs by flow cytometry (Rvb= 12%); type: functional, Potorous tridactylus
[22] = Induction of mitotic cell cycle arrest in potoroo PtK2 cells assessed as accumulation of cells at G2+M phase at 2 uM treated for 7 hrs, washed followed by 48 hrs incubation by flow cytometry (Rvb= 22.3%); type: functional, Potorous tridactylus
[23] = Binding affinity to beta-tubulin 219-243 amino acid sequence by mass spectroscopy
Procedure, shortened: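 Polymerized native microtubules (20 µM tubulin, 25 µM ligand, 30 min, 37 °C in GAB with 1 mM GTP) pelleted and washed, then digested with trypsin (2 h, 37 °C) or chymotrypsin (1 h, 25 °C). Peptides analysed by nano-HPLC triple-quadrupole MS with precursor ion scanning for the m/z 249.0 cyclostreptin fragment. Adduct stoichiometry taken from the 219–243 peptide signal.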

[24] = Induction of micronucleation in potoroo PtK2 cells at 5 uM after 7 hrs by flow cytometry; type: functional, Potorous tridactylus
[25] = Induction of micronucleation in potoroo PtK2 cells at 2 uM after 7 hrs by flow cytometry; type: functional, Potorous tridactylus
A549 [26] = experiment: Induction of mitotic cell cycle arrest in human A549 cells assessed as accumulation of cells at G2+M phase at 100 nM after 24 hrs by flow cytometry (Rvb= 19.6%); type: functional
[27] = Induction of mitotic cell cycle arrest in potoroo PtK2 cells assessed as accumulation at S phase at 5 uM after 7 hrs by flow cytometry (Rvb= 15.5%); type: functional, Potorous tridactylus
[28] = Cytotoxicity against human A2780AD cells; type: functional, cell-based; details: A2780 ADR
[29] = Induction of mitotic cell cycle arrest in potoroo PtK2 cells assessed as accumulation of cells at SubG1 phase at 2 uM treated for 7 hrs, washed followed by 48 hrs incubation by flow cytometry (Rvb= 1.1%); type: functional, Potorous tridactylus
A549 [30] = experiment: Induction of mitotic cell cycle arrest in human A549 cells assessed as accumulation of cells at SubG1 phase at 100 nM after 24 hrs by flow cytometry (Rvb= 25%); type: functional
PtK2 [31] = experiment: Induction of micronucleation in potoroo PtK2 cells at 2 uM treated for 7 hrs followed by compound washout measured after 48 hrs by flow cytometry; type: functional, cell-based; details: Potorous tridactylus
[32] = Induction of mitotic cell cycle arrest in potoroo PtK2 cells assessed as accumulation at S phase at 5 uM treated for 7 hrs, washed followed by 48 hrs incubation by flow cytometry (Rvb= 10.7%); type: functional, Potorous tridactylus
PtK2 [33] = experiment: Induction of microtubule bundle formation in potoroo PtK2 cells at 2 uM after 7 hrs by flow cytometry; type: cell-based; details: Potorous tridactylus

**Q.** For CC1=C[C@H]2[C@@H](O)[C@H](C)[C@@H](O)[C@@H]2[C@H]2[C@@H]3C4=C5O[C@](C)(CC[C@@H](OC4=O)[C@H]5C)[C@@H]3C[C@@H]12 [CYCLOSTREPTIN], which Activity (A549 [1]) is on record?
**A.** The Activity was 4%.

**Q.** And the Activity [2]?
**A.** The Activity was 25%.

**Q.** And the Activity [3]?
**A.** Its Activity is 16.4%.

**Q.** And the Activity (Tubulin (Homo sapiens))?
**A.** Its Activity is “Active”.

**Q.** And the Activity [4]?
**A.** Its Activity is 18%.

**Q.** And the Activity (A2780 [5])?
**A.** Its Activity is 16.3%.

**Q.** And the Activity [6]?
**A.** Its Activity is 48%.

**Q.** And the Activity [7]?
**A.** Its Activity is 6.6%.

**Q.** And the Activity (PtK2 [8])?
**A.** Its Activity is 4%.

**Q.** And the Activity [9]?
**A.** Its Activity is 4%.

**Q.** And the Activity (A2780 [10])?
**A.** The Activity was 12.1%.

**Q.** And the Activity [11]?
**A.** The Activity was 59%.

**Q.** What about the Activity [12] of the same compound?
**A.** The Activity was 35%.

**Q.** What about the Activity [13] of the same compound?
**A.** The Activity was 45.2%.

**Q.** What about the Activity [14] of the same compound?
**A.** The Activity was 3.5%.

**Q.** What about the Activity [15] of the same compound?
**A.** Its Activity is 70%.

**Q.** What about the Activity [16] of the same compound?
**A.** The Activity was 2.6%.

**Q.** What about the IC50 [17] of the same compound?
**A.** Its IC50 is 0.044 µM.

**Q.** And the Activity [18]?
**A.** The Activity was 6%.

**Q.** What about the Activity [19] of the same compound?
**A.** Its Activity is 8.7%.

**Q.** What about the Activity (A549 [20]) of the same compound?
**A.** Its Activity is “Active”.

**Q.** And the Activity [21]?
**A.** Its Activity is 14.8%.

**Q.** And the Activity [22]?
**A.** The Activity was 75%.

**Q.** What about the Activity [23] of the same compound?
**A.** The Activity was “Active”.

**Q.** And the Activity [24]?
**A.** The Activity was 4%.

**Q.** What about the Activity [25] of the same compound?
**A.** The Activity was 4%.

**Q.** What about the Activity (A549 [26]) of the same compound?
**A.** The Activity was 72%.

**Q.** And the Activity [27]?
**A.** Its Activity is 17.5%.

**Q.** And the IC50 [28]?
**A.** The IC50 was 0.051 µM.

**Q.** And the Activity [29]?
**A.** The Activity was 7.1%.

**Q.** And the Activity (A549 [30])?
**A.** Its Activity is 15%.

**Q.** What about the Activity (PtK2 [31]) of the same compound?
**A.** Its Activity is “Active”.

**Q.** What about the Activity [32] of the same compound?
**A.** Its Activity is 8.6%.

**Q.** What about the Activity (PtK2 [33]) of the same compound?
**A.** Its Activity is 4%.
